Laboratory results taken from ChEMBL document CHEMBL1649381, “Domino approach to 2-aroyltrimethoxyindoles as novel heterocyclic combretastatin A4 analogues” (Eur J Med Chem, 2011).

Tests used:
B16 = assay: Cytotoxicity against mouse B16 cells assessed as reduction in cell viability after 48 hrs by MTT assay; type: functional, cell-based; settings: B16, 48 h
Procedure, shortened: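 B16 cells kept in DMEM with 2 mM L-glutamine, 10% FBS, penicillin/streptomycin at 37 °C, 5% CO2. After 48 h exposure, MTT was read at 562 nm with background subtracted. IC50 is the mean of three independent experiments.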

[1] = Inhibition of tubulin polymerization by DAPI fluorescent assay
Procedure, shortened: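 Tubulin (97% pure, 1 mg/ml final) in PME buffer (100 mM PIPES, 1 mM MgSO4, 2 mM EGTA) with DAPI and graded compound, colchicine as internal control. Preincubated 45 min at room temperature, then polymerization started by adding 1 mM GTP. Run 2 h at 37 °C with fluorescence excitation at 360 nm. IC50 taken from a semi-log plot of % inhibition against concentration.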

HCT-116 = assay: Antiproliferative activity against human HCT116 cells after 72 hrs by MTS assay; type: functional, cell-based; settings: HCT-116, 72 h
Procedure, shortened: (§1)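 Cells grown in RPMI 1640 with 10% fetal calf serum, streptomycin and fungizone at 37 °C, 5% CO2. MTS reagent was added for 2 h and absorbance read at 490. IC50 is the concentration giving 50% growth inhibition.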

HCT-15 = assay: Antiproliferative activity against human HCT15 cells after 72 hrs by MTS assay; type: functional, cell-based; settings: HCT-15, 72 h; procedure, shortened: as §1
HT-29 = assay: Antiproliferative activity against human HT-29 cells after 72 hrs by MTS assay; type: functional, cell-based; settings: HT-29, 72 h; procedure, shortened: as §1

IC50 [1] [µM]	IC50 (HCT-116) [µM]	IC50 (HCT-15) [µM]	IC50 (HT-29) [µM]	SMILES	IC50 (B16) [µM]
> 20				COc1cc2[nH]c(C(=O)c3ccccc3)cc2c(OC)c1OC	45
9	4.2	0.45	1.24	COc1ccc(C(=O)c2cc3c(OC)c(OC)c(OC)cc3[nH]2)cc1	> 50
> 20				COc1ccc(C(=O)c2cc3c(OC)c(OC)c(OC)cc3[nH]2)cc1F	16
4	2.8	0.61	1.09	COc1cc2[nH]c(C(=O)c3ccc(C)cc3)cc2c(OC)c1OC	10
10	2	0.32	0.99	COc1cc2[nH]c(C(=O)c3ccc(C)c(N)c3)cc2c(OC)c1OC	36
15				COc1ccc(C(=O)c2cc3c(OC)c(OC)c(OC)cc3[nH]2)cn1	> 50
> 20				COc1cc2[nH]c(C(=O)/C=C/c3ccccc3)cc2c(OC)c1OC	16
9	> 50	> 50	> 50	COc1cc2cc(C(=O)c3ccccc3)[nH]c2c(OC)c1OC	> 50
12				COc1ccc(C(=O)c2cc3cc(OC)c(OC)c(OC)c3[nH]2)cc1	> 50
20				COc1ccc(C(=O)c2cc3cc(OC)c(OC)c(OC)c3[nH]2)cc1F	> 50
> 20	> 50	> 50	> 50	COc1cc2cc(C(=O)c3ccc(C)cc3)[nH]c2c(OC)c1OC	10
18				COc1ccc(C(=O)c2cc3cc(OC)c(OC)c(OC)c3[nH]2)cn1	> 50
18				COc1cc2cc(C(=O)/C=C/c3ccccc3)[nH]c2c(OC)c1OC	33

SMILES	IC50 [1] [µM]	IC50 (HCT-116) [µM]	IC50 (HCT-15) [µM]	IC50 (HT-29) [µM]	IC50 (B16) [µM]
COc1ccc(/C=C\c2cc(OC)c(OC)c(OC)c2)cc1O [COMBRETASTATIN A4]	0.27	0.001	0.001	0.013	0.005
